Results published in ChEMBL document CHEMBL2417507, “Synthesis and bioevaluation of some new isoniazid derivatives” (Bioorg Med Chem, 2013).
Values after ≈ are worked out from the molar mass of the structure shown. Active and inactive are the calls of the source. No cut-off for these calls is given here.

Experiments:
[1] = system: Acinetobacter baumannii; test: Antibacterial activity against Acinetobacter baumannii 125 assessed as growth inhibition at 1 mg/mL after 24 hrs by agar-disk diffusion technique; type: functional, organism-based
Method in brief: (§1)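 Agar-disk diffusion, adapted: plates seeded with 0.5 McFarland suspension prepared from 24 h cultures; 5 µL of a 1 mg/mL compound solution spotted onto the seeded solid medium; incubated 24 h at 37 °C. Stocks made in DMSO.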

[2] = system: Proteus mirabilis; test: Antibacterial activity against Proteus mirabilis 1751 assessed as growth inhibition at 1 mg/mL after 24 hrs by agar-disk diffusion technique; type: functional, organism-based; method in brief: as §1
[3] = system: Escherichia coli; test: Antibacterial activity against Escherichia coli 1777 assessed as growth inhibition at 1 mg/mL after 24 hrs by agar-disk diffusion technique; type: functional, organism-based; method in brief: as §1
[4] = system: HCT-8; test: Decrease in NAT2 gene expression in human HCT8 cells at 50 ug/mL after 24 hrs by RT-PCR analysis; type: ADME, cell-based; details: hct-8, 24 h
[5] = system: Pseudomonas aeruginosa; test: Antibacterial activity against Pseudomonas aeruginosa 165 assessed as growth inhibition at 1 mg/mL after 24 hrs by agar-disk diffusion technique; type: functional, organism-based; method in brief: as §1
[6] = system: Citrobacter koseri; test: Antibacterial activity against Citrobacter koseri 1742 assessed as growth inhibition at 1 mg/mL after 24 hrs by agar-disk diffusion technique; type: functional, organism-based; method in brief: as §1
[7] = system: Acinetobacter baumannii; test: Antibacterial activity against Acinetobacter baumannii 135 assessed as growth inhibition at 1 mg/mL after 24 hrs by agar-disk diffusion technique; type: functional, organism-based; method in brief: as §1
[8] = system: Enterobacter cloacae; test: Antibacterial activity against Enterobacter cloacae 1845 assessed as growth inhibition at 1 mg/mL after 24 hrs by agar-disk diffusion technique; type: functional, organism-based; method in brief: as §1
[9] = system: HCT-8; test: Induction of apoptosis in human HCT8 cells assessed as necrotic cells at 50 ug/mL after 24 hrs by Annexin V-FITC and propidium iodide staining-based flow cytometric analysis (reference value: 7.73%); type: cell-based; details: hct-8, 24 h
[10] = system: Staphylococcus aureus; test: Antibacterial activity against Staphylococcus aureus assessed as growth inhibition at 1 mg/mL after 24 hrs by agar-disk diffusion technique; type: functional, organism-based; method in brief: as §1
[11] = system: HCT-8; test: Cell cycle arrest in human HCT8 cells assessed as accumulation at G2/M phase at 50 ug/mL after 24 hrs by propidium iodide staining-based flow cytometric analysis (reference value: 13.83%); type: ADME; details: hct-8, 24 h
[12] = system: Acinetobacter baumannii; test: Antibacterial activity against Acinetobacter baumannii 192 assessed as growth inhibition at 1 mg/mL after 24 hrs by agar-disk diffusion technique; type: functional, organism-based; method in brief: as §1
[13] = system: Acinetobacter baumannii; test: Antibacterial activity against Acinetobacter baumannii 122 assessed as growth inhibition at 1 mg/mL after 24 hrs by agar-disk diffusion technique; type: functional, organism-based; method in brief: as §1
[14] = system: HCT-8; test: Decrease in NAT1 gene expression in human HCT8 cells at 50 ug/mL after 24 hrs by RT-PCR analysis; type: ADME, cell-based; details: hct-8, 24 h
[15] = system: Enterococcus faecalis; test: Antibacterial activity against Enterococcus faecalis 2920 assessed as growth inhibition at 1 mg/mL after 24 hrs by agar-disk diffusion technique; type: functional, organism-based; method in brief: as §1
[16] = system: Staphylococcus hominis; test: Antibacterial activity against Staphylococcus hominis 1813 assessed as growth inhibition at 1 mg/mL after 24 hrs by agar-disk diffusion technique; type: functional, organism-based; method in brief: as §1
[17] = system: Pseudomonas aeruginosa; test: Antibacterial activity against Pseudomonas aeruginosa 1144 assessed as growth inhibition at 1 mg/mL after 24 hrs by agar-disk diffusion technique; type: functional, organism-based; method in brief: as §1
[18] = system: HCT-8; test: Induction of apoptosis in human HCT8 cells assessed as late apoptotic cells at 50 ug/mL after 24 hrs by Annexin V-FITC and propidium iodide staining-based flow cytometric analysis (reference value: 2.97%); type: cell-based; details: hct-8, 24 h
[19] = system: Radical scavenging activity; test: Antioxidant activity assessed as DPPH radical scavenging activity at 0.1 mg/mL after 30 mins under dark conditions by spectrophotometric analysis relative to control; type: functional
Method in brief: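 Compounds dissolved in methanol at 0.1 mg/mL; 0.2 mL mixed with 1.8 mL of 2 × 10^-4 M DPPH in methanol and kept in the dark 30 min. Absorbance read at 517 nm. The blank was DPPH plus methanol. TAC (%) = (Abs initial − Abs 30 min)/Abs initial × 100.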

[20] = system: HCT-8; test: Cell cycle arrest in human HCT8 cells assessed as accumulation at G0/G1 phase at 50 ug/mL after 24 hrs by propidium iodide staining-based flow cytometric analysis (reference value: 46.43%); type: ADME; details: hct-8, 24 h
[21] = system: HCT-8; test: Cell cycle arrest in human HCT8 cells assessed as accumulation at S phase at 50 ug/mL after 24 hrs by propidium iodide staining-based flow cytometric analysis (reference value: 39.43%); type: ADME; details: hct-8, 24 h
[22] = system: Acinetobacter baumannii; test: Antibacterial activity against Acinetobacter baumannii 247 assessed as growth inhibition at 1 mg/mL after 24 hrs by agar-disk diffusion technique; type: functional, organism-based; method in brief: as §1
[23] = system: Pseudomonas aeruginosa; test: Antibacterial activity against Pseudomonas aeruginosa ATCC 27853 assessed as growth inhibition at 1 mg/mL after 24 hrs by agar-disk diffusion technique; type: functional, organism-based; method in brief: as §1
[24] = system: Morganella morganii; test: Antibacterial activity against Morganella morganii 2810 assessed as growth inhibition at 1 mg/mL after 24 hrs by agar-disk diffusion technique; type: functional, organism-based; method in brief: as §1
[25] = Induction of apoptosis in human HCT8 cells assessed as viable cells at 50 ug/mL after 24 hrs by Annexin V-FITC and propidium iodide staining-based flow cytometric analysis (reference value: 87.7%); type: cell-based, HCT-8; details: read-out: Activity
[26] = system: Klebsiella pneumoniae; test: Antibacterial activity against Klebsiella pneumoniae 1756 assessed as growth inhibition at 1 mg/mL after 24 hrs by agar-disk diffusion technique; type: functional, organism-based; method in brief: as §1
[27] = system: HCT-8; test: Induction of apoptosis in human HCT8 cells assessed as early apoptotic cells at 50 ug/mL after 24 hrs by Annexin V-FITC and propidium iodide staining-based flow cytometric analysis (reference value: 1.57%); type: cell-based; details: hct-8, 24 h
[28] = system: Mycobacterium tuberculosis; test: Antimycobacterial activity against Mycobacterium tuberculosis after 8 days by micro plate Alamar Blue assay; type: functional; details: 192 h
Method in brief: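 Clinical M. tuberculosis strain grown in Middlebrook 7H9 broth. Compounds were dissolved in DMSO and serially diluted twofold on the plate, final 25 to 0.012 µg/mL. Plates were sealed and held 8 days at 37 °C. Alamar Blue with 10% Tween 80 (1:1) was then added for another 24 h at 37 °C. MIC was the lowest concentration preventing the blue-to-pink change.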

[29] = system: HCT-8; test: Increase in NAT2 gene expression in human HCT8 cells at 50 ug/mL after 24 hrs by RT-PCR analysis; type: ADME, cell-based; details: hct-8, 24 h
[30] = system: Pseudomonas putida; test: Antibacterial activity against Pseudomonas putida 160 assessed as growth inhibition at 1 mg/mL after 24 hrs by agar-disk diffusion technique; type: functional, organism-based; method in brief: as §1
[31] = system: Acinetobacter baumannii; test: Antibacterial activity against Acinetobacter baumannii 136 assessed as growth inhibition at 1 mg/mL after 24 hrs by agar-disk diffusion technique; type: functional, organism-based; method in brief: as §1
[32] = system: HCT-8; test: Increase in NAT1 gene expression in human HCT8 cells at 50 ug/mL after 24 hrs by RT-PCR analysis; type: ADME, cell-based; details: hct-8, 24 h
[33] = system: HCT-8; test: Cell cycle arrest in human HCT8 cells assessed as accumulation at S phase at 25 ug/mL after 24 hrs by propidium iodide staining-based flow cytometric analysis (reference value: 39.43%); type: ADME; details: hct-8, 24 h
[34] = system: HCT-8; test: Cytotoxicity against human HCT8 cells at 50 ug/mL after 24 hrs by trypan blue exclusion assay; type: cell-based; details: hct-8, 24 h
Method in brief: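 HCT8 cells (3 × 10^5 per 3.5-cm well) treated 24 h, then trypsinised, spun and resuspended in PBS. Suspension mixed 1:1 with 0.4% trypan blue for 1 min and viable/non-viable cells counted on a haemocytometer. Each experiment repeated three times.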

[35] = system: HCT-8; test: Cell cycle arrest in human HCT8 cells assessed as accumulation at G0/G1 phase at 25 ug/mL after 24 hrs by propidium iodide staining-based flow cytometric analysis (reference value: 46.43%); type: ADME; details: hct-8, 24 h
[36] = system: HCT-8; test: Decrease in NAT1 gene expression in human HCT8 cells at 25 ug/mL after 24 hrs by RT-PCR analysis; type: ADME, cell-based; details: hct-8, 24 h
[37] = system: HCT-8; test: Cell cycle arrest in human HCT8 cells assessed as accumulation at G2/M phase at 25 ug/mL after 24 hrs by propidium iodide staining-based flow cytometric analysis (reference value: 13.83%); type: ADME; details: hct-8, 24 h
[38] = system: HCT-8; test: Decrease in NAT2 gene expression in human HCT8 cells at 25 ug/mL after 24 hrs by RT-PCR analysis; type: ADME, cell-based; details: hct-8, 24 h

SMILES | growth inhibition (GI) [2] | growth inhibition (GI) [3] | growth inhibition (GI) [7] | growth inhibition (GI) [8] | Activity [9] | growth inhibition (GI) [10] | Activity [11] | growth inhibition (GI) [16] | growth inhibition (GI) [17] | Activity [18] | TAC [19] | Activity [20] | Activity [21] | growth inhibition (GI) [23] | viability at 24 h, 50 ug/mL [25] | growth inhibition (GI) [26] | Activity [27] | MIC [28] | growth inhibition (GI) [30] | growth inhibition (GI) [31] | also measured
NNC(=O)c1ccncc1 [ISONIAZID] | inactive | inactive | Active | Active | 17.9% | inactive | 15.01% | inactive | inactive | 8.56% | 90% | 44.12% | 38.48% | inactive | 71.5% | inactive | 1.95% | 0.098 µg/mL (≈ 0.715 µM) |  |  | growth inhibition (GI) [1]: inactive; Activity [4]: Toxic; growth inhibition (GI) [5]: inactive; growth inhibition (GI) [6]: inactive; growth inhibition (GI) [12]: Active; growth inhibition (GI) [13]: inactive; Activity [14]: Toxic; growth inhibition (GI) [15]: inactive; growth inhibition (GI) [22]: inactive; growth inhibition (GI) [24]: inactive
Cc1ccc(/C=C/C(N)(S)NNC(=O)c2ccncc2)cc1 (centres undefined) | inactive |  | Active | Active | 28.5% | Active | 11.15% | Active | Active | 16% | 12.5% | 72.35% | 13.1% | inactive | 54.3% |  | 1.16% | 0.781 µg/mL (≈ 2.48 µM) | Active | Active | Activity [29]: Toxic; growth inhibition (GI) [5]: Active; growth inhibition (GI) [12]: inactive; growth inhibition (GI) [22]: inactive; Activity [32]: Toxic
NC(=S)/C=C/c1ccccc1 | Active | Active | Active | Active | 22.9% | Active |  | Active |  | 36% | 35.7% |  |  |  | 28.3% | Active | 12.9% |  | Active | Active | Activity [33]: 43.45%; Activity [34]: Toxic; growth inhibition (GI) [5]: Active; growth inhibition (GI) [6]: Active; growth inhibition (GI) [13]: Active; Activity [35]: 33.09%; Activity [36]: Toxic; Activity [37]: 27.82%
NC(=S)/C=C/c1ccc(Cl)cc1 | inactive |  | Active |  | 24.9% | Active |  |  |  | 33.7% | 15.7% |  |  | inactive | 18.7% | inactive | 22.7% |  | Active | Active | growth inhibition (GI) [1]: inactive; Activity [33]: 56.31%; Activity [34]: Toxic; Activity [35]: 31.35%; growth inhibition (GI) [22]: inactive; growth inhibition (GI) [24]: inactive; Activity [37]: 13.01%; Activity [38]: Toxic
NC(S)(/C=C/c1ccccc1)NNC(=O)c1ccncc1 (centres undefined) |  |  | Active | Active | 18.9% | Active | 18.72% | Active | Active | 12.2% | 88.2% | 59.95% | 25.9% | Active | 67.9% |  | 0.95% | 0.391 µg/mL (≈ 1.3 µM) | Active | Active | Activity [29]: Toxic; growth inhibition (GI) [6]: Active; growth inhibition (GI) [12]: Active; Activity [32]: Toxic
CCOc1ccc(/C=C/C(N)(S)NNC(=O)c2ccncc2)cc1 (centres undefined) |  | inactive | Active | inactive | 28.3% |  | 17.5% |  | Active | 21.6% | 25.7% | 58.14% | 22.43% | inactive | 44.2% | inactive | 5.81% | 0.781 µg/mL (≈ 2.27 µM) | Active | Active | Activity [29]: Toxic; growth inhibition (GI) [24]: inactive; Activity [32]: Toxic
